The values below come from ChEMBL document CHEMBL3817796, “Discovery of Novel 15-Lipoxygenase Activators To Shift the Human Arachidonic Acid Metabolic Network toward Inflammation Resolution” (J Med Chem, 2016).

Experiment [1] has as its target T1, Polyunsaturated fatty acid lipoxygenase ALOX15 (Homo sapiens, UniProt P16050).
T1 sequence (P16050 whole entry): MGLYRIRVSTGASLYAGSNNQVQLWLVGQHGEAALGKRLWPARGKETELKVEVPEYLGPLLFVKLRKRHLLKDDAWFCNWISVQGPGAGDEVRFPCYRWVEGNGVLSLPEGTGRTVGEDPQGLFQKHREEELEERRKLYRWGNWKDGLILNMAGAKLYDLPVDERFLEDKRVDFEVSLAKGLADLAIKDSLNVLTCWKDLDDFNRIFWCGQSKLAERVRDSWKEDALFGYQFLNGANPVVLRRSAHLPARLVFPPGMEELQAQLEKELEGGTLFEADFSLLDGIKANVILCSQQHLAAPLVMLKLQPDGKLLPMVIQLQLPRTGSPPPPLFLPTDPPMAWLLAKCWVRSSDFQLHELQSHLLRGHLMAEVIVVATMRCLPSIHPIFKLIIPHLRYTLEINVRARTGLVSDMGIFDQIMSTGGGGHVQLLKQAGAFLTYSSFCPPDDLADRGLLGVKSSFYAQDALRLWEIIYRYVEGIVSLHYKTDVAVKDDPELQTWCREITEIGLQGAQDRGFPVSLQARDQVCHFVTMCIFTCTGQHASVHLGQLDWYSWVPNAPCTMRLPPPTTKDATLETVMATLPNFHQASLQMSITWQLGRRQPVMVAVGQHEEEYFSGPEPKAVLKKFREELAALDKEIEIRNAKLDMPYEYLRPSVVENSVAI
The experiment is described as follows: Binding affinity to wild-type His6-tagged human 15-LOX expressed in Escherichia coli Rosetta DE3 by SPR assay. An outline of the steps: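 15-LOX amine-coupled to a CM5 chip at 800 RU, 25 °C, in PBS-P pH 7.4. Compound concentrations in 5% DMSO injected serially; regenerated by buffer washing. KD from Hill fit of response units.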
Background: In SPR one partner is held on a chip, and binding of the other changes the refractive index at the surface.

Experiment [2] deals with T2, Polyunsaturated fatty acid lipoxygenase ALOX15 (Homo sapiens) (UniProt P16050).
T2 sequence (whole entry): T1 sequence (P16050 whole entry)
Nature of the experiment: Activation of wild-type His6-tagged human 15-LOX expressed in Escherichia coli Rosetta DE3 assessed as 15-HpETE formation at 40 uM pre-incubated for 1 min before arachidonic acid substrate addition by cell free assay.

As to `C[n+]1cn(/N=C/c2ccccc2)c2ccccc21`, the Kd (in general, the constant that tells how readily two partners part at equilibrium) in experiment [1] turned out to be 15.3 µM. Moreover, in experiment [2], the %max was 61%.
In experiment [1], `c1cc2c3c(cccc3c1)-c1n[n+]3cc4ccccn4c3cc1-2` showed a Kd of 4.4 µM. The %max in experiment [2] was determined as 84%.
